The results in this text go back to ChEMBL document CHEMBL1149661, “Synthesis, biological evaluation, and molecular modeling of 3,5-substituted-N1-phenyl-N4,N4-di-n-butylsulfanilamides as antikinetoplastid antimicrotubule agents” (Bioorg Med Chem, 2007).

One series deals with Tubulin (Sus scrofa, UniProt P02554+P02550). In words: Inhibition of porcine tubulin assembly. The format is protein assay. The gist of the method:
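Purified porcine brain tubulin at a final 2 mg/mL (raised from 1.5 mg/mL to make control assembly more reproducible). Polymerization read as the absorbance change at 351 nm after 20 min at 30 °C relative to controls. IC50 is the mean ± SD of at least three independent experiments.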

In series [1] the test system is Trypanosoma brucei brucei. In words: Growth inhibition against Trypanosoma brucei brucei. Format: functional, organism-based.
The test system of another series is Leishmania donovani. Nature of the series: Growth inhibition against Leishmania donovani. The format is functional, organism-based.
Series [2] can be described thus: Inhibition of Leishmania tarentolae tubulin assembly. The gist of the method:
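Purified Leishmania tarentolae tubulin, 1.5 mg/mL, polymerized with or without compound. Assembly read as the absorbance change at 351 nm after 20 min at 30 °C, compared with untreated controls. Assembly kinetics were also followed over time. IC50 is the mean ± SD of at least three independent experiments.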

Series [3] is described as follows: Toxicity against monkey Vero cells. The format is cell-based. To be noted: Chlorocebus sabaeus (monkey).
Another series addresses Tubulin (Sus scrofa) (UniProt P02554+P02550). Nature of the series: Inhibition of porcine tubulin assembly at 100 uM. The format is protein assay. The procedure, abridged:
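Porcine brain tubulin at a final 2 mg/mL, assembled with compound at a single 100 μM. Inhibition taken from the absorbance change at 351 nm after 20 min at 30 °C, relative to controls without compound.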

Sequence of Tubulin (Sus scrofa) (P02550 whole entry, looked up): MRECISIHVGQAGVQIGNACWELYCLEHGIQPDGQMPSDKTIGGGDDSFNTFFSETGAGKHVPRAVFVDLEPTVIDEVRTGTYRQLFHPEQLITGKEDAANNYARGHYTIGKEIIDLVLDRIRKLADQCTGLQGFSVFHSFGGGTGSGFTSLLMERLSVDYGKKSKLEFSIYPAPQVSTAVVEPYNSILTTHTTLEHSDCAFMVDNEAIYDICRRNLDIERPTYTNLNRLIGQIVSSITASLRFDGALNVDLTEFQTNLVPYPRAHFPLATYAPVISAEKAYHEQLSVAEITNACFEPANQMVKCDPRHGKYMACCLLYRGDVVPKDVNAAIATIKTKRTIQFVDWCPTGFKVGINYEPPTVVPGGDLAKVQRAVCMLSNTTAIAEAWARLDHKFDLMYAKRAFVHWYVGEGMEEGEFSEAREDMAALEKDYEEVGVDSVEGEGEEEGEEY
Sequence of Tubulin (Sus scrofa) (P02554 whole entry, looked up): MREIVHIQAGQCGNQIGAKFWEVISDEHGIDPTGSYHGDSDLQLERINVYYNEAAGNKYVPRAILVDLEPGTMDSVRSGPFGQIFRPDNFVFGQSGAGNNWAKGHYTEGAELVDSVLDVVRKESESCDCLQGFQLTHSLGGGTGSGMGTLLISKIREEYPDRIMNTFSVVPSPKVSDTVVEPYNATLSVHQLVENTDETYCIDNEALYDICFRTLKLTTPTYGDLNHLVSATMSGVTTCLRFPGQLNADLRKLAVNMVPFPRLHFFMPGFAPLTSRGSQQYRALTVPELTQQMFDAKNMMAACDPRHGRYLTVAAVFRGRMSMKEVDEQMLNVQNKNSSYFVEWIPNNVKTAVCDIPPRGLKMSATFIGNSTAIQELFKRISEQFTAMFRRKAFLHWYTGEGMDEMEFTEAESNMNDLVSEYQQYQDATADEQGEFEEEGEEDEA

`CCCCN(CCCC)c1c([N+](=O)[O-])cc(S(=O)(=O)Nc2ccccc2)cc1[N+](=O)[O-]`: the IC50 at Tubulin is over 40 µM; in series [1], 0.18 µM; in the series with Leishmania donovani it was 2.3 µM; in series [2], 7.4 µM; in series [3], 9.7 µM.

For the compound `CCCCN(CCCC)c1c(C(N)=O)cc(S(=O)(=O)Nc2ccccc2)cc1C(N)=O`, the IC50 in series [1] is over 50 µM; in the series on Leishmania donovani, over 50 µM; in series [2], over 100 µM.

For `CCCCN(CCCC)c1c(C#N)cc(S(=O)(=O)Nc2ccccc2)cc1C#N`, the IC50 is over 50 µM on Tubulin; 0.26 µM in series [1]; 4.4 µM with Leishmania donovani; 6.6 µM in series [2]; 16 µM in series [3].

`Cc1ccc(C(=O)Nc2ccc(S(=O)(=O)O)c3cc(S(=O)(=O)O)cc(S(=O)(=O)O)c23)cc1NC(=O)c1cccc(NC(=O)Nc2cccc(C(=O)Nc3cc(C(=O)Nc4ccc(S(=O)(=O)O)c5cc(S(=O)(=O)O)cc(S(=O)(=O)O)c45)ccc3C)c2)c1` [SURAMIN]: the IC50 in series [1] turned out to be 0.077 µM.

For `CCCCN(CCCC)c1c(C(C)=O)cc(S(=O)(=O)Nc2ccccc2)cc1C(C)=O`, the IC50 at Tubulin was over 100 µM; in series [1], 1.6 µM; in the series on Leishmania donovani, 30 µM; in series [2], over 100 µM; in series [3], 26 µM.

In the case of `CCCCN(CCCC)c1c(C(=O)O)cc(S(=O)(=O)Nc2ccccc2)cc1C(=O)O`, the values for the 50% inhibitory concentration (IC50) (in series [1]; in the series with Leishmania donovani; in series [2]) were over 50 µM, over 50 µM and over 100 µM, respectively.

As for `CCCCN(CCCC)c1c(Cl)cc(S(=O)(=O)Nc2ccccc2)cc1Cl`, the half-maximal inhibitory concentration (IC50) at Tubulin is over 50 µM; in series [1], 1.6 µM; in the series on Leishmania donovani it was 11 µM; in series [2] it was 9.1 µM; in series [3] it was 19 µM.

Compound `N=C(N)c1ccc(OCCCCCOc2ccc(C(=N)N)cc2)cc1` [PENTAMIDINE] gave an IC50 in the series on Leishmania donovani of 2.3 µM.

For the compound `COc1cc([C@@H]2c3cc4c(cc3[C@H](O)[C@H]3COC(=O)[C@H]23)OCO4)cc(OC)c1OC` [PODOFILOX], in series [3], the half-maximal inhibitory concentration (IC50) is 0.016 µM.

Take `CCCCN(CCCC)c1c(C(=O)OC)cc(S(=O)(=O)Nc2ccccc2)cc1C(=O)OC`: the half-maximal inhibitory concentration (IC50) in series [1] is over 50 µM; with Leishmania donovani, over 50 µM; in series [2], over 100 µM.

As for `CCCCN(CCCC)c1c(N)cc(S(=O)(=O)Nc2ccccc2)cc1N`, the IC50 was over 50 µM on Tubulin; 4 µM in series [1]; 12 µM in the series on Leishmania donovani; over 100 µM in series [2]; 27 µM in series [3]. For the same compound, the inhibition on Tubulin (Sus scrofa) amounted to 50%.

As usually defined, the IC50 is the midpoint of a concentration-inhibition curve. As a reminder, the inhibition is the change of the read-out against control, counted positive when it falls.
